Measured values as given in the RNAGym collection of RNA variant scans (doi:10.1126/science.aae0568).
Fewer inactive variants are shown than the library holds.

B1: tRNA (parent)
chain: GUUCCGUUGGCGUAAUGGUAACGCGUCUCCCUCCUAAGGAGAAGACUGCGGGUUCGAGUCCCGUACGGAACG

Variants of: B1
Assay: yeast fitness relative to wild type (ratio to wild type); higher = fitter; tRNA-Arg(CCU), competitive growth, 37 C, YPD
Outline: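 The tRNA-Arg(CCU) gene variants were made by chemical synthesis with a 3% per-site mutation rate at 69 sites and inserted at the native genomic locus of Saccharomyces cerevisiae. After pooling, the strains were competed in YPD at 37°C for 24 hours in six parallel replicates. Gene amplicons from the start population and each end population were read by 100-nucleotide paired-end sequencing, and Darwinian fitness relative to wild type was taken from genotype frequency changes. Genotypes needed ≥ 100 starting reads, and estimates < 0.5 were set to 0.5.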
A20C C61U A69U gave a yeast fitness of 0.61.
A20C G25A C31G C33U C34U G41C C60A C66U gave a yeast fitness of no more than 0.5.
Variant A20C G25C A40U has a yeast fitness of 0.605.
Variant A20C G25C G38C A43G has a yeast fitness of no more than 0.5.
A20C G38A U53A showed a yeast fitness of no more than 0.5.
A20C G39C gave a yeast fitness of 0.723.
Work on A20C G39C C49U yielded a yeast fitness of no more than 0.5.
For A20C G39C G41A, the yeast fitness was 0.652.
Work on A20C G41A G58U yielded a yeast fitness of 0.706.
A20C G41C C66G showed a yeast fitness of no more than 0.5.
A20C G44A G56A gave a yeast fitness of 0.544.
Work on A20C G48C A57G G63A yielded a yeast fitness of no more than 0.5.
Work on A20C G48C A70C yielded a yeast fitness of 0.649.
A20C G52C showed a yeast fitness of 0.583.
Work on A20C G56A A65G C66U yielded a yeast fitness of 0.562.
With A20C G67U the yeast fitness was 0.754.
A20C G68A showed a yeast fitness of 0.843.
With A20C G68A A70C the yeast fitness was 0.522.
Variant A20C U26G has a yeast fitness of 0.572.
Work on A20C U28A yielded a yeast fitness of 0.672.
For A20C U28A C62U G67A, the yeast fitness was no more than 0.5.
A20C U32A C34G A37U gave a yeast fitness of no more than 0.5.
Variant A20C U32A C34G A57C C66U has a yeast fitness of no more than 0.5.
Variant A20C U35C G51C A57G C60G A70U has a yeast fitness of no more than 0.5.
In the case of A20C U53A, the yeast fitness is reported as 0.767.
A20C U54C C55U showed a yeast fitness of no more than 0.5.
In the case of A20C U54G, the yeast fitness is reported as 0.539.
Variant A20C U59C A69C has a yeast fitness of 0.705.
For A20C U64A G67A, the yeast fitness was no more than 0.5.
In the case of A20G A21G C24U U59C C62A, the yeast fitness is reported as no more than 0.5.
A20G A21G C29G gave a yeast fitness of 0.543.
A20G A21U A42C gave a yeast fitness of 0.547.
Work on A20G A21U A70U yielded a yeast fitness of no more than 0.5.
A20G A36C C49G U54C showed a yeast fitness of no more than 0.5.
A20G A37C A40G C49U gave a yeast fitness of no more than 0.5.
Variant A20G A40C has a yeast fitness of 0.803.
For A20G A40C A42U A43C, the yeast fitness was no more than 0.5.
Variant A20G A40C A42U A43C G48A A69C has a yeast fitness of no more than 0.5.
A20G A40G G50C gave a yeast fitness of 0.574.
A20G A40U gave a yeast fitness of 0.92.
Variant A20G A40U G52A C55A has a yeast fitness of 0.529.
In the case of A20G A42C A45C, the yeast fitness is reported as no more than 0.5.
For A20G A42C A70G, the yeast fitness was 0.629.
A20G A43U showed a yeast fitness of 1.03.
Variant A20G A43U U64C has a yeast fitness of 0.704.
A20G A45U G63C showed a yeast fitness of 0.539.
With A20G A57C the yeast fitness was 0.642.
Variant A20G A57C C62G C66G has a yeast fitness of no more than 0.5.
Variant A20G A57G C62U A69G has a yeast fitness of 0.772.
Work on A20G A65U G68C yielded a yeast fitness of 0.556.
Work on A20G C22G C27G C30U C31G G51C yielded a yeast fitness of no more than 0.5.
For A20G C22G C30U U54C, the yeast fitness was no more than 0.5.
For A20G C22G G38A, the yeast fitness was 0.539.
In the case of A20G C22G U54A, the yeast fitness is reported as no more than 0.5.
Work on A20G C22U G50C G63C G67C yielded a yeast fitness of no more than 0.5.
Work on A20G C22U G51C yielded a yeast fitness of no more than 0.5.
Work on A20G C24A A42U yielded a yeast fitness of 0.546.
For A20G C24A A70U, the yeast fitness was 0.546.
A20G C24A C49U C66U A70C gave a yeast fitness of no more than 0.5.
With A20G C24G C66U the yeast fitness was 0.527.
With A20G C24G G52C the yeast fitness was no more than 0.5.
For A20G C24G U32C G51A, the yeast fitness was no more than 0.5.
Work on A20G C24U yielded a yeast fitness of 0.9.
Work on A20G C24U G25A U35A C60U A70G yielded a yeast fitness of 0.655.
With A20G C24U G56A C66G the yeast fitness was no more than 0.5.
For A20G C27A A40G A45C, the yeast fitness was no more than 0.5.
In the case of A20G C27A C31A, the yeast fitness is reported as no more than 0.5.
A20G C27U U28G showed a yeast fitness of 0.565.
Variant A20G C29A A40U C62G has a yeast fitness of no more than 0.5.
Work on A20G C29A C49U G63A yielded a yeast fitness of no more than 0.5.
Variant A20G C29G C49U G68A has a yeast fitness of no more than 0.5.
Work on A20G C29G G50A A70U yielded a yeast fitness of no more than 0.5.
In the case of A20G C29G G63C, the yeast fitness is reported as no more than 0.5.
With A20G C29G G68A the yeast fitness was no more than 0.5.
In the case of A20G C30U C46A G63U, the yeast fitness is reported as no more than 0.5.
A20G C31A C34G A45U showed a yeast fitness of no more than 0.5.
A20G C31G C60G gave a yeast fitness of no more than 0.5.
Variant A20G C31U A42U C46U C66G has a yeast fitness of 0.714.
A20G C31U A57C U64A G68A gave a yeast fitness of no more than 0.5.
Work on A20G C31U C46G yielded a yeast fitness of 0.649.
A20G C33A A36C U47A showed a yeast fitness of no more than 0.5.
A20G C33U G39A A57G U59C gave a yeast fitness of 0.517.
For A20G C34G, the yeast fitness was 0.68.
A20G C34U gave a yeast fitness of 0.777.
Work on A20G C34U A40U A42U yielded a yeast fitness of no more than 0.5.
Work on A20G C46G C49G yielded a yeast fitness of 0.565.
Variant A20G C46U A70U has a yeast fitness of 0.878.
Work on A20G C49U C61G yielded a yeast fitness of 0.617.
A20G C55U gave a yeast fitness of 0.82.
A20G C60U showed a yeast fitness of 0.744.
A20G C60U A69U showed a yeast fitness of 0.592.
A20G C60U C62U showed a yeast fitness of no more than 0.5.
Variant A20G G23A A65G has a yeast fitness of 0.574.
Work on A20G G23A G38A yielded a yeast fitness of no more than 0.5.
In the case of A20G G23C A69C, the yeast fitness is reported as no more than 0.5.
Variant A20G G23C C31U A57U C66U has a yeast fitness of no more than 0.5.
For A20G G25A C31G C62A, the yeast fitness was no more than 0.5.
A20G G25A C34A A36G G50C showed a yeast fitness of no more than 0.5.
Work on A20G G25A C62U A65C yielded a yeast fitness of 0.813.
A20G G25C C33G C60A gave a yeast fitness of no more than 0.5.
A20G G38C A45C G51A showed a yeast fitness of no more than 0.5.
With A20G G38C C46U G63U the yeast fitness was no more than 0.5.
In the case of A20G G41C A70U, the yeast fitness is reported as 0.622.
With A20G G44A the yeast fitness was 0.962.
With A20G G48C the yeast fitness was 1.
In the case of A20G G50A, the yeast fitness is reported as 0.905.
For A20G G50C G63C G67C, the yeast fitness was no more than 0.5.
For A20G G56A A57C, the yeast fitness was 0.574.
Work on A20G G56C G68C yielded a yeast fitness of 0.6.
With A20G G58C the yeast fitness was 1.
In the case of A20G G67A A69C, the yeast fitness is reported as 0.563.
A20G G67U A69C showed a yeast fitness of no more than 0.5.
Variant A20G U28C C62A has a yeast fitness of no more than 0.5.
In the case of A20G U28G C31U, the yeast fitness is reported as 0.588.
For A20G U47C G50C, the yeast fitness was no more than 0.5.
With A20G U53C G56C the yeast fitness was no more than 0.5.
Work on A20G U54C A70C yielded a yeast fitness of 0.578.
Work on A20G U54G A57U yielded a yeast fitness of no more than 0.5.
In the case of A20G U64G G68A A70C, the yeast fitness is reported as no more than 0.5.
For A20U A21C C27A A45G, the yeast fitness was no more than 0.5.
A20U A21C G67A gave a yeast fitness of no more than 0.5.
With A20U A21G C27G the yeast fitness was no more than 0.5.
With A20U A21G C61U the yeast fitness was no more than 0.5.
Variant A20U A21U has a yeast fitness of 0.61.
Work on A20U A21U C34G G63C yielded a yeast fitness of no more than 0.5.
For A20U A36G A43U, the yeast fitness was 0.601.
A20U A36G G38A A40U A42G showed a yeast fitness of no more than 0.5.
Variant A20U A36G G48C G67C has a yeast fitness of no more than 0.5.
A20U A36G G68A gave a yeast fitness of 0.574.
A20U A36U showed a yeast fitness of 0.639.
Work on A20U A37C G38C yielded a yeast fitness of no more than 0.5.
Variant A20U A37G has a yeast fitness of 0.892.
Variant A20U A37U G41C C46G has a yeast fitness of no more than 0.5.
A20U A40G gave a yeast fitness of 0.903.
In the case of A20U A40U G44C U53G, the yeast fitness is reported as no more than 0.5.
For A20U A42U A45G, the yeast fitness was 0.532.
A20U A43G G51A A69C gave a yeast fitness of no more than 0.5.
Work on A20U A45U A69U yielded a yeast fitness of 0.726.
In the case of A20U A70G, the yeast fitness is reported as 0.918.
For A20U C22A C61A C62G G68A, the yeast fitness was no more than 0.5.
A20U C22G A40G G50C G51C G56A showed a yeast fitness of no more than 0.5.
A20U C22G A45C U59C gave a yeast fitness of 0.651.
A20U C22G G23A A43U G50A showed a yeast fitness of no more than 0.5.
A20U C22U showed a yeast fitness of 0.716.
In the case of A20U C22U U47A, the yeast fitness is reported as no more than 0.5.
In the case of A20U C24A G51C, the yeast fitness is reported as no more than 0.5.
Work on A20U C24U yielded a yeast fitness of 0.841.
Work on A20U C24U A42U C46A C55U C61G yielded a yeast fitness of 0.518.
A20U C27G C29A A65G showed a yeast fitness of no more than 0.5.
Work on A20U C27G C29A G58A yielded a yeast fitness of no more than 0.5.
For A20U C27G C29U, the yeast fitness was no more than 0.5.
A20U C29A showed a yeast fitness of 0.797.
With A20U C29A C30A the yeast fitness was no more than 0.5.
In the case of A20U C29A C30A U53G C62G, the yeast fitness is reported as no more than 0.5.
Variant A20U C29G A43U has a yeast fitness of 0.612.
Variant A20U C29U A42G C49G C55A has a yeast fitness of no more than 0.5.
With A20U C29U C49G C55A C66U the yeast fitness was no more than 0.5.
With A20U C29U C49G C55A G68C the yeast fitness was no more than 0.5.
Work on A20U C30A yielded a yeast fitness of 0.795.
A20U C30U A57G A65U showed a yeast fitness of no more than 0.5.
In the case of A20U C30U C31G A43G G44A U47A C49G, the yeast fitness is reported as 0.595.
Work on A20U C30U C34G U53C A57U G67C yielded a yeast fitness of no more than 0.5.
A20U C30U U35G A36U showed a yeast fitness of no more than 0.5.
Work on A20U C31A G52A C66U yielded a yeast fitness of 0.527.
A20U C31G A40C showed a yeast fitness of no more than 0.5.
A20U C31U C49U gave a yeast fitness of 0.773.
For A20U C31U C66A, the yeast fitness was no more than 0.5.
